Key:
HEK293 = assay: Cytotoxicity against HEK293 cells assessed as fold change in capase3/7 activity by Caspase-Glo 3/7 assay relative to DMSO; assay type: cell-based; conditions: human
Hepatocyte = assay: Cytotoxicity against mouse primary hepatocytes assessed as fold change in capase3/7 activity by Caspase-Glo 3/7 assay relative to DMSO; assay type: cell-based
CYP2D6 = CYP2D6 (Homo sapiens, UniProt P10635); assay: Inhibition of human microsomal CYP2D6 at 10 uM after 3 mins by single quad LC/MS analysis; assay type: ADME; conditions: microsomes
CYP2C9 = CYP2C9 (Homo sapiens, UniProt P11712); assay: Inhibition of human microsomal CYP2C9 at 10 uM after 10 mins by single quad LC/MS analysis; assay type: ADME; conditions: microsomes
CYP3A4 = CYP3A4 (Homo sapiens, UniProt P08684); assay: Inhibition of human microsomal CYP3A4 at 10 uM after 3 mins by single quad LC/MS analysis; assay type: ADME; conditions: microsomes
[1] = Drug metabolism in mouse microsomes at 4 uM after 30 mins by single quad LC/MS analysis; assay type: ADME, Microsome; conditions: read-out: Drug metabolism
[2] = Drug metabolism in human microsomes at 4 uM after 30 mins by single quad LC/MS analysis; assay type: ADME, Microsome; conditions: read-out: Drug metabolism
[3] = Suppression of high glucose stimulated insulin secretion in mouse pancreatic islets at 200 uM treated for 24 hrs followed by glucose stimulation for 20 mins by HTRF assay relative to control; assay type: ADME, cell-based; conditions: pancreatic islet
Method in brief: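 Mouse islet screening assay in high-glucose (20 mM) medium with compounds at 200 µM. Insulin secretion is expressed as fold change relative to vehicle. Mean of n = 4 experiments with SEM; significance by Student's t-test, p ≤ 0.05.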

[4] = Suppression of glucose stimulated insulin secretion in mouse pancreatic islet at 200 uM incubated for 24 hrs followed by glucose stimulation for 20 mins by HTRF assay relative to control
[5] = Effect on insulin content in glucose-stimulated mouse pancreatic islet at 200 uM incubated for 24 hrs followed by glucose stimulation for 20 mins by HTRF assay; assay type: ADME, cell-based
Method in brief: (§1)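 Mouse islets treated with compounds at 200 µM. Insulin secretion was then measured under low- and high-glucose GSIS conditions and under KCl stimulation, and intracellular insulin content was measured. Mean of n = 4-5 experiments with SEM.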

[6] = Effect on insulin content in KCl-stimulated mouse pancreatic islet at 200 uM incubated for 24 hrs followed by KCl stimulation for 20 mins by HTRF assay; assay type: ADME, cell-based; method in brief: as §1
[7] = Suppression of glucose-stimulated insulin secretion in mouse pancreatic islet at 200 uM incubated for 24 hrs followed by glucose stimulation for 20 mins by HTRF assay; assay type: ADME, cell-based; method in brief: as §1
[8] = Suppression of KCl-stimulated insulin secretion in mouse pancreatic islet at 200 uM incubated for 24 hrs followed by KCl stimulation for 20 mins by HTRF assay; assay type: ADME, cell-based; method in brief: as §1
[9] = Passive permeability in MDCK cells; assay type: ADME, cell-based, Canis lupus familiaris; conditions: dog

CYP3A4, sequence (P08684 whole entry): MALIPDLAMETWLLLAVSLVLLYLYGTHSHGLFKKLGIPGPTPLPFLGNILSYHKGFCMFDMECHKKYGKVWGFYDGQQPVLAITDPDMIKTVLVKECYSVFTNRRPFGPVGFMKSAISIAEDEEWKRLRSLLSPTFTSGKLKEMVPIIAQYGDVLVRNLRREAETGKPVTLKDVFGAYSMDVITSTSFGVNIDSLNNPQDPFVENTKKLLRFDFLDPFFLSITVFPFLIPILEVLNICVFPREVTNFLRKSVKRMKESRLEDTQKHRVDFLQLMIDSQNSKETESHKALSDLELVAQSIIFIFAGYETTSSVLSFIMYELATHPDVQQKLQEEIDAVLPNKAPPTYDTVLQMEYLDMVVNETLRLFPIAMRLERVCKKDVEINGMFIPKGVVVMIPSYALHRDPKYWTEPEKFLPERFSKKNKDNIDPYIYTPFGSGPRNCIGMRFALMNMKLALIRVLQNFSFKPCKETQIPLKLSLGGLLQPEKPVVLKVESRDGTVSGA
CYP2D6, sequence (P10635 whole entry): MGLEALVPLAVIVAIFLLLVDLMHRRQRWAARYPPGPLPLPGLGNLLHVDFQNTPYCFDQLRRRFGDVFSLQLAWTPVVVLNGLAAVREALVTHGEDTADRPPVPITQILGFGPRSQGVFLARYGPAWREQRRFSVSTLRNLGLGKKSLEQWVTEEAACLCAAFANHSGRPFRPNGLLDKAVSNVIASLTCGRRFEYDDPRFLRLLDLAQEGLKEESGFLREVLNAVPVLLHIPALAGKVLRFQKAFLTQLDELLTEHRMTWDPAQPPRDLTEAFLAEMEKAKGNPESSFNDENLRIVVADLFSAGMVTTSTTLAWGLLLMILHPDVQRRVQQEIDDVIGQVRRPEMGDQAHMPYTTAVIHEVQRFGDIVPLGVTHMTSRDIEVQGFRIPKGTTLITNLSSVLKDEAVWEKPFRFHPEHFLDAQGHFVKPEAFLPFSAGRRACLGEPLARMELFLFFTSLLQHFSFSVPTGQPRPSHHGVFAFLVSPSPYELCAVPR
CYP2C9, sequence (P11712 whole entry): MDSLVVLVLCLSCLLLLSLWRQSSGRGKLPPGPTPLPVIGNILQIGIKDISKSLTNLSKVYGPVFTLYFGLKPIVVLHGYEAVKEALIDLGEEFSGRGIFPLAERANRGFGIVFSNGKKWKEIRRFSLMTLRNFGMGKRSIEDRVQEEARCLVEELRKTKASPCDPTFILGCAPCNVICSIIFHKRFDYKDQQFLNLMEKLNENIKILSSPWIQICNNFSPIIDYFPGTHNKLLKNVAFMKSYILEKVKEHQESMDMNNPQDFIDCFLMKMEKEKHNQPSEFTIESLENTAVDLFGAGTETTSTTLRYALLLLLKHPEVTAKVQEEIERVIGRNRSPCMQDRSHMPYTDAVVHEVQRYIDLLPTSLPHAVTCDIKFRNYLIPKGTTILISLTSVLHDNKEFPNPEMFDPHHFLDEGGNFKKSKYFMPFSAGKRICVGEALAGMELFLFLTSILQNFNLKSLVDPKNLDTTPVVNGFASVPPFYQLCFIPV

Compound	inhibition at 0.05 h, 10 µM (CYP2D6) [%]	inhibition at 10 min, 10 µM (CYP2C9) [%]	inhibition at 0.05 h, 10 µM (CYP3A4) [%]	metabolised at 0.5 h, 4 µM [1] [%]	metabolised at 0.5 h, 4 µM [2] [%]	permeability [9]	fold change (FC) (HEK293)	fold change (FC) (Hepatocyte)	Activity [3]	Activity [4]	Activity [5]	Activity [6]	Activity [7]	Activity [8]
Cc1oc(CCC(=O)O)c(C(=O)O)c1C	–	–	–	–	–	–	0.8 to 1	2	–	–	–	–	–	–
CCC(=O)c1oc(CCC(=O)O)c(C(=O)O)c1C	11	10	3	–	–	–	1 to 1.1	1.1	–	–	–	–	–	–
CCC(=O)c1oc(CCC(=O)OC)c(C(=O)OC)c1C	–	–	–	–	–	–	1 to 1.1	1.5	–	–	–	–	–	–
COC(=O)CCc1oc2c(c1C(=O)OC)CCCC2	20	2	48	76	16	–	1 to 1.1	0.4	Toxic	Toxic	–	–	–	–
CCC[C@H]1C[C@H](C(=O)OC)[C@@H](CCC(=O)OC)O1	–	–	–	–	–	–	1 to 1.1	1.3	–	–	–	–	–	–
CCc1oc(CCC(=O)OC)c(C(=O)OC)c1CC	–	–	–	–	–	–	0.9 to 1	0.9 to 1	Toxic	–	Toxic	Toxic	Toxic	Toxic
CCCC1(O)OC(O)(CCC(=O)OC)C(C(=O)OC)=C1C (centres undefined)	–	–	–	–	–	–	0.9 to 1	0.3	Non-Toxic	Non-Toxic	–	–	–	–
CCCC1(O)OC(O)(CCC(=O)O)C(C(=O)O)=C1C (centres undefined)	–	–	–	–	–	–	1 to 1.1	0.9	Non-Toxic	Non-Toxic	Non-Toxic	Non-Toxic	Non-Toxic	Non-Toxic
Cc1c(CCOCc2ccccc2)oc(CCC(=O)O)c1C(=O)O	–	–	–	–	–	–	1.1	1.4	–	–	–	–	–	–
CCCc1oc(CCC(=O)OC)c(C(=O)OC)c1CCC	–	–	–	–	–	–	1 to 1.1	0.8 to 0.9	–	–	–	–	–	–
CCC[C@H]1C[C@H](C(=O)O)[C@@H](CCC(=O)O)O1	–	–	–	–	–	–	1 to 1.2	2	–	–	–	–	–	–

The next lines start with results.

inhibition at 0.05 h, 10 µM (CYP2D6) [%]	inhibition at 10 min, 10 µM (CYP2C9) [%]	inhibition at 0.05 h, 10 µM (CYP3A4) [%]	metabolised at 0.5 h, 4 µM [1] [%]	metabolised at 0.5 h, 4 µM [2] [%]	permeability [9]	Compound	fold change (FC) (HEK293)	fold change (FC) (Hepatocyte)	Activity [3]	Activity [4]	Activity [5]	Activity [6]	Activity [7]	Activity [8]
0	9	3	20	0	–	CCCc1oc(CCC(=O)O)cc1C	0.9 to 1	0.7	–	–	–	–	–	–
5	18	13	51	21	–	CCCc1oc(CCC)c(C(=O)O)c1C	1 to 2	1.4	–	–	–	–	–	–
2	3	2	9	10	–	CCCc1oc(CCCO)c(C(=O)O)c1C	1	0.6	Non-Toxic	Non-Toxic	–	–	–	–
28	27	59	60	49	–	CCCCCc1oc(CCC(=O)OC)c(C(=O)OC)c1C	1 to 1.2	1 to 1.2	Non-Toxic	Non-Toxic	–	–	–	–
3	17	0	21	0	Impermeable	CCc1oc(CCC(=O)O)c(C(=O)O)c1CC	1	1.1	Non-Toxic	–	–	–	–	–
0	0	0	100	100	–	CCCc1oc(CCCO)c(C(=O)OC)c1C	1 to 1.1	0.6	–	–	–	–	–	–
0	0	0	0	20	–	CCCc1oc(C(=O)O)c(C)c1C	1 to 1.2	2.2	–	–	–	–	–	–
3	9	3	7	5	–	CCCCCc1oc(CCC(=O)O)c(C(=O)O)c1C	1	1.2 to 1.5	Toxic	Toxic	–	–	–	–
0	0	0	7	3	–	CCCc1oc(CCC(=O)O)c(C(=O)O)c1CCC	1	1.6 to 1.8	Toxic	–	–	–	–	–
12	3	22	16	0	–	COC(=O)CCc1oc(C)c(C)c1C(=O)OC	1 to 1.1	0.8	–	–	–	–	–	–
0	0	21	–	–	–	CCCc1oc(CCC(C)=O)c(C(C)=O)c1C	0.9	0.3	–	–	–	–	–	–
